Test results: ChEMBL document CHEMBL1135464, “3-Aryl-2-quinolone derivatives: synthesis and characterization of in vitro and in vivo antitumor effects with emphasis on a new therapeutical target connected with cell migration” (J Med Chem, 2002)
Active and inactive are the calls of the source. The calls are words filed in the database; no cut-off is given here.

How the values were obtained:
A-427 [1] = assay: Cytotoxicity against A-427 nonsmall lung cell line using MTT colorimetric assay; type: functional, cell-based; conditions: Homo sapiens
In short: (§1)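 Human tumour lines from ATCC were grown at 37 °C in sealed dishes in MEM with 5% FCS. Cells were seeded at 40000 cells/mL in 96-well plates and left 24 h to plate. Each drug was then tested at six concentrations from 10^-5 to 10^-9 M. Growth was read by colorimetric MTT assay.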

A549 [2] = assay: Cytotoxicity against A549 nonsmall lung cell line using MTT colorimetric assay; type: functional, cell-based; conditions: Homo sapiens; in short: as §1
A 172 [3] = assay: Cytotoxicity against A-172 glioblastomas using MTT colorimetric assay; type: functional, cell-based; conditions: Homo sapiens; in short: as §1
[4] = Evaluated in vivo for maximum tolerated dose and found to be nontoxic; type: ADME, organism-based
HCT-15 [5] = assay: Cytotoxicity against HCT-15 colon cell line using MTT colorimetric assay; type: functional, cell-based; conditions: Homo sapiens; in short: as §1
J82 [6] = assay: Cytotoxicity against J82 bladder cell lines using MTT colorimetric assay; type: functional, cell-based; conditions: Homo sapiens; in short: as §1
LoVo [7] = assay: Cytotoxicity measured on LoVo colon cell line using MTT colorimetric assay; type: functional, cell-based; conditions: Homo sapiens; in short: as §1
Mus musculus [8] = assay: Evaluated in vivo for maximum tolerated dose (MTD/4) with Doxorubicin (DOX) using MXT mouse mammary adenocarcinoma model; type: functional
In short: (§2)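 MXT-HS hormone-sensitive mammary adenocarcinoma maintained by monthly s.c. transplantation in 6-week-old female B6D2F1 mice. Doses are set as fractions of the MTD. Drugs given i.p.; ETO and DOX 9 times, the quinolone 20 times. Nine mice per group. Tumor area (mm2) is the product of the two largest perpendicular caliper diameters, measured weekly. Mean ± SEM; Mann-Whitney test.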

Mus musculus [9] = assay: Evaluated in vivo for maximum tolerated dose (MTD/2) with Doxorubicin (DOX) using MXT mouse mammary adenocarcinoma model; type: functional; in short: as §2
PC-3 [10] = assay: Cytotoxicity against prostate cell line PC-3 using MTT colorimetric assay; type: functional, cell-based; conditions: Homo sapiens; in short: as §1
T47D [11] = assay: Cytotoxicity against Breast cancer cell line T-47D using MTT colorimetric assay; type: functional, cell-based; conditions: Homo sapiens; in short: as §1
T-24 [12] = assay: Cytotoxicity against T24 bladder cell lines using MTT colorimetric assay; type: functional, cell-based; conditions: Homo sapiens; in short: as §1
U373 MG [13] = assay: Cytotoxicity against U-373 MG glioblastomas using MTT colorimetric assay; type: functional, cell-based, U-373MG ATCC; conditions: Homo sapiens; in short: as §1
U-87 MG [14] = assay: Cytotoxicity against U-87 MG glioblastomas using MTT colorimetric assay; type: functional, cell-based, U-87MG ATCC; conditions: Homo sapiens; in short: as §1
MCF7 [15] = assay: Cytotoxicity against Breast cancer cell line MCF-7 using MTT colorimetric assay; type: functional, cell-based; conditions: Homo sapiens; in short: as §1
Mus musculus [16] = assay: Evaluated in vivo for maximum tolerated dose (MTD/4) using MXT mouse mammary adenocarcinoma model
HCT-15 [17] = assay: Cytotoxicity against HCT-15 colon cell line using MTT colorimetric assay at 1x 10 E-5; type: functional, cell-based; conditions: Homo sapiens; in short: as §1
A-427 [18] = assay: (§3) Cytotoxicity against A-427 nonsmall lung cell line using MTT colorimetric assay; NE is no effect at 1x 10 E-5; type: functional, cell-based, Homo sapiens; in short: as §1
A 172 [19] = assay: (§4) Cytotoxicity against A-172 glioblastomas using MTT colorimetric assay; NE is no effect at 1x 10 E-5; type: functional, cell-based, Homo sapiens; in short: as §1
HCT-15 [20] = assay: (§5) Cytotoxicity against HCT-15 colon cell line using MTT colorimetric assay; NE is no effect at 1x 10 E-5; type: functional, cell-based, Homo sapiens; in short: as §1
J82 [21] = assay: (§6) Cytotoxicity against J82 bladder cell lines using MTT colorimetric assay; NE is no effect at 1x 10 E-5; type: functional, cell-based, Homo sapiens; in short: as §1
LoVo [22] = assay: (§7) Cytotoxicity against LoVo colon cell line using MTT colorimetric assay; NE is no effect at 1x 10 E-5; type: functional, cell-based, Homo sapiens; in short: as §1
MCF7 [23] = assay: (§8) Cytotoxicity against Breast cancer cell line MCF-7 using MTT colorimetric assay; NE is no effect at 1x 10 E-5; type: functional, cell-based, Homo sapiens; in short: as §1
PC-3 [24] = assay: (§9) Cytotoxicity against prostate cell line PC-3 using MTT colorimetric assay; NE is no effect at 1x 10 E-5; type: functional, cell-based, Homo sapiens; in short: as §1
T-24 [25] = assay: (§10) Cytotoxicity against T24 bladder cell lines using MTT colorimetric assay; NE is no effect at 1x 10 E-5; type: functional, cell-based, Homo sapiens; in short: as §1
U373 MG [26] = assay: (§11) Cytotoxicity against U-373 MG glioblastomas using MTT colorimetric assay; NE is no effect at 1x 10 E-5; type: functional, cell-based, Homo sapiens; conditions: u-373mg atcc; in short: as §1
T47D [27] = assay: (§12) Cytotoxicity against Breast cancer cell line T-47D using MTT colorimetric assay; NE is no effect at 1x 10 E-5; type: functional, cell-based, Homo sapiens; in short: as §1
U-87 MG [28] = assay: (§13) Cytotoxicity against U-87 MG glioblastomas using MTT colorimetric assay; NE is no effect at 1x 10 E-5; type: functional, cell-based, Homo sapiens; conditions: u-87mg atcc; in short: as §1
A549 [29] = assay: (§14) Cytotoxicity against A549 nonsmall lung cell line using MTT colorimetric assay; NE is no effect at 1x 10 E-5; type: functional, cell-based, Homo sapiens; in short: as §1
A-427 [30] = assay: as §3; type: functional, cell-based; conditions: Homo sapiens; in short: as §1
A549 [31] = assay: as §14; type: functional, cell-based; conditions: Homo sapiens; in short: as §1
A 172 [32] = assay: as §4; type: functional, cell-based; conditions: Homo sapiens; in short: as §1
HCT-15 [33] = assay: as §5; type: functional, cell-based; conditions: Homo sapiens; in short: as §1
J82 [34] = assay: as §6; type: functional, cell-based; conditions: Homo sapiens; in short: as §1
MCF7 [35] = assay: as §8; type: functional, cell-based; conditions: Homo sapiens; in short: as §1
LoVo [36] = assay: as §7; type: functional, cell-based; conditions: Homo sapiens; in short: as §1
PC-3 [37] = assay: as §9; type: functional, cell-based; conditions: Homo sapiens; in short: as §1
T-24 [38] = assay: as §10; type: functional, cell-based; conditions: Homo sapiens; in short: as §1
U373 MG [39] = assay: as §11; type: functional, cell-based; conditions: Homo sapiens; U-373MG ATCC; in short: as §1
T47D [40] = assay: as §12; type: functional, cell-based; conditions: Homo sapiens; in short: as §1
U-87 MG [41] = assay: as §13; type: functional, cell-based; conditions: Homo sapiens; U-87MG ATCC; in short: as §1
T47D [42] = assay: Cytotoxicity against Breast cancer cell line T-47D using MTT colorimetric assay at 1x 10 E-5; type: functional, cell-based; conditions: Homo sapiens; in short: as §1

COc1ccc(-c2cc3c(OC)cc(OC)cc3n(CCc3nnn[nH]3)c2=O)cc1
IC50 (A-427 [1]): > 10 µM
IC50 (A549 [2]): > 10 µM
IC50 (A 172 [3]): > 10 µM
MTD [4]: 160 mg/kg
IC50 (HCT-15 [5]): > 10 µM
IC50 (J82 [6]): > 10 µM
IC50 (LoVo [7]): > 10 µM
MTD/4 (Mus musculus [8]): 40 mg/kg
MTD/2 (Mus musculus [9]): 80 mg/kg
IC50 (PC-3 [10]): > 10 µM
IC50 (T47D [11]): > 10 µM
IC50 (T-24 [12]): > 10 µM
IC50 (U373 MG [13]): > 10 µM
IC50 (U-87 MG [14]): > 10 µM
IC50 (MCF7 [15]): > 10 µM
MTD/8 (Mus musculus [16]): 20 mg/kg

COC(=O)CCn1c(=O)c(-c2ccc(OC)cc2)cc2c(OC)cc(OC)cc21
IC50 (A-427 [1]): > 10 µM
IC50 (A549 [2]): > 10 µM
IC50 (A 172 [3]): > 10 µM
MTD [4]: 160 mg/kg
IC50 (HCT-15 [17]): > 10 µM
IC50 (J82 [6]): > 10 µM
IC50 (LoVo [7]): > 10 µM
IC50 (PC-3 [10]): > 10 µM
IC50 (T47D [11]): > 10 µM
IC50 (T-24 [12]): > 10 µM
IC50 (U373 MG [13]): > 10 µM
IC50 (U-87 MG [14]): > 10 µM
IC50 (MCF7 [15]): > 10 µM

COc1ccc(-c2cc3c(OC)cc(OC)cc3n(CCCN(C)C)c2=O)cc1
IC50 (A-427 [18]): No effect
IC50 (A 172 [19]): No effect
MTD [4]: 160 mg/kg
IC50 (HCT-15 [20]): No effect
IC50 (J82 [21]): No effect
IC50 (LoVo [22]): No effect
IC50 (MCF7 [23]): No effect
IC50 (PC-3 [24]): No effect
IC50 (T-24 [25]): No effect
IC50 (U373 MG [26]): No effect
IC50 (T47D [27]): No effect
IC50 (U-87 MG [28]): No effect
IC50 (A549 [29]): No effect

COc1ccc(-c2cc3c(OC)cc(OC)cc3nc2S)cc1
Cytotoxicity (A-427 [30]): inactive
Cytotoxicity (A549 [31]): inactive
Cytotoxicity (A 172 [32]): inactive
MTD [4]: 160 mg/kg
Cytotoxicity (HCT-15 [33]): inactive
Cytotoxicity (J82 [34]): inactive
Cytotoxicity (MCF7 [35]): inactive
Cytotoxicity (LoVo [36]): inactive
Cytotoxicity (PC-3 [37]): inactive
Cytotoxicity (T-24 [38]): inactive
Cytotoxicity (U373 MG [39]): inactive
Cytotoxicity (T47D [40]): inactive
Cytotoxicity (U-87 MG [41]): inactive

COc1ccc(-c2cc3c(OC)ccc(OC)c3nc2O)cc1
IC50 (A-427 [1]): > 10 µM
IC50 (A549 [2]): > 10 µM
IC50 (A 172 [3]): > 10 µM
MTD [4]: 160 mg/kg
IC50 (HCT-15 [5]): > 10 µM
IC50 (J82 [6]): > 10 µM
IC50 (LoVo [7]): > 10 µM
IC50 (PC-3 [10]): > 10 µM
IC50 (T-24 [12]): > 10 µM
IC50 (U373 MG [13]): > 10 µM
IC50 (T47D [42]): > 10 µM
IC50 (U-87 MG [14]): > 10 µM
IC50 (MCF7 [15]): > 10 µM
